Compound activity as filed in PubChem BioAssay.
An excerpt weighted towards active compounds, which were near 1% of everything screened.
TLR9-MyD88 block: inhibitors of human TLR9-MyD88 binding; Q9NR96+Q99836; CHO BLA complementation TLR9-MyD88, CCF4 FRET ratio; inhibition, % at 4.98 µM; 0.21% of 340,000 active;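 active = inhibition above the mean over all tested compounds plus 3 SD, cut at about 21% in these data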;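 also: 0% = DMSO only wells and 100% = clavulanate BLA inhibitor control wells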
TLR4-MyD88 BLA: blocks binding of human TLR4 to MyD88 | O00206+Q99836 | 0.18% of 200,000 active | inhibition, % at 8.4 µM | HeLa CL3-4 TLR4/MyD88 BLA complementation, FRET ratio | AID 861; in the data active = inhibition above about 25%;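 also: 0% = vehicle and 100% = reference inhibitor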
Hsp70 activator: switches on Hsp70 transcription; HeLa Hsp70 promoter luciferase reporter, luminescence; scaled: vehicle 0, proteasome-inhibitor control 100%; activation, % at 10 µM; 0.04% of 200,000 active; AID 1203;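 active = activation above the mean across all tested compounds plus 3 SD, cutoff set per campaign, cut at about 5.5% in these data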;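 also: 100% = MG132 at 30 µM as the positive control and 0% = DMSO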
NOD2 RIPK2 PPI: blocks binding of human NOD2 to RIPK2 | O43353 | CHO BLA complementation NOD2-RIPK2, CCF4 ratio | inhibition, % at 4.98 µM | 0.38% of 360,000 active | AID 624267; in the data active = inhibition above about 21%;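 also: 0% = vehicle only and 100% = reference blocker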
Target sequence (O43353 whole entry, looked up): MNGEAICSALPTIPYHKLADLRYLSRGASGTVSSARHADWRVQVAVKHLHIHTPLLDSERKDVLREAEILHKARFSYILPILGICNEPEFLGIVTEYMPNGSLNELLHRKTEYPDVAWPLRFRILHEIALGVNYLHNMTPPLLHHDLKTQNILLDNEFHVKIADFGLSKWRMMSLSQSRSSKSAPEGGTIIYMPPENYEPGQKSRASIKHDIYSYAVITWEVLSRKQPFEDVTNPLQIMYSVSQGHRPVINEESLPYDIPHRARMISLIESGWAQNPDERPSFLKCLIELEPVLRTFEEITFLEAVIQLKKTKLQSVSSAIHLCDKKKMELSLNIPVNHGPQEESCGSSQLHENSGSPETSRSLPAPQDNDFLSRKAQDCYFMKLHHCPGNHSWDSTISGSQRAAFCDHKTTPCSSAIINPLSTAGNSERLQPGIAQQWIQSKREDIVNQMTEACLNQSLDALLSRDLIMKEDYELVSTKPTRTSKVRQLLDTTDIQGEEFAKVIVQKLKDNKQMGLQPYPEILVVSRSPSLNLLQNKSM
bCat nuc transl: modulators of beta-catenin nuclear translocation | HeLa beta-catenin nuclear translocation, immunofluorescence imaging | nuclear translocation activity, % at 5 µM | 0.3% of 190,000 active | AID 1665;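 active = nuclear translocation activity above 50% at 5 µM, with a well cell count of 50 or more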;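 also: per-cell ratio of nuclear to cytoplasmic median beta-catenin stain intensity; plate controls were DMSO negative control for no effect and GSK-3 inhibitor IX positive control for full effect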
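Test system: human HeLa cells, endogenous beta-catenin. Times: 24 h compound exposure, 37°C. Measured by: beta-catenin immunofluorescence imaging with DAPI.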
MT stabilize HCS: stabilizes microtubules in HeLa cells; HeLa tubulin immunostaining HCS, 24 h; share of cells brighter than vehicle mean+2SD; % tubulin-high responders, % at 10 µM; 0.83% of 200,000 active; AID 2205;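 active = plate Z-score above 3 for both tubulin-high and condensed-nucleus cell shares, with cell loss under 80%, at 10 µM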;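 also: anti alpha tubulin signal scored within the nucleus-defined area of each cell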
NOD2-RIPK2 conf: confirmation of human NOD2-RIPK2 interaction inhibitors. 70% of 1,200 active. CHO cells, NOD2-RIPK2 BLA complementation, CCF4 FRET. shares compounds with NOD2 RIPK2 PPI. AID 624370. inhibition, % at 4.98 µM;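 active = mean inhibition across replicates above a set limit taken from the earlier primary screen, cut at about 21% in these data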;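 also: 0% = DMSO-only wells and the high end = clavulanate BLA-blocked wells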
BLA counter: NOD2-RIPK2 counterscreen BLA reporter activity; shares compounds with NOD2 RIPK2 PPI; CHO BLA reporter, CCF4 FRET ratio; inhibition, % at 4.98 µM; 57% of 1,200 active; AID 624371;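 active = mean inhibition above the low-control mean inhibition plus three low-control SD, cut at about 11% in these data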;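 also: 0% = DMSO only wells and 100% = clavulanate high control wells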
The depositor's hits bear a star; ! = not confirmed by another sample.

Screening CC[C@@]1(C(=O)OC)N[C@H](CN(C)S(=O)(=O)c2ccc(-c3ccccc3)cc2)[C@@H]2C(=O)N(Cc3ccccc3)C(=O)[C@@H]21 returned TLR9-MyD88 block -2.2 and NOD2 RIPK2 PPI -12.6.
`CN1C(=O)[C@H]2[C@@H](c3ccc(F)cc3)N3C(=O)c4ccccc4NC(=O)[C@@]3(C)[C@H]2C1=O` gave TLR9-MyD88 block 4.5, NOD2 RIPK2 PPI 22.5*, NOD2-RIPK2 conf -1.9 and BLA counter 0.4.
CCO[C@H]1OC(C(=O)NCc2ccccc2)=C[C@@H](c2ccc(Br)cc2)[C@@H]1CCCO was read as TLR9-MyD88 block -0.3, TLR4-MyD88 BLA 3.2, Hsp70 activator -0.3, NOD2 RIPK2 PPI 28.7*, bCat nuc transl -1.5, MT stabilize HCS 4.2, NOD2-RIPK2 conf -19.6 and BLA counter -5.2.
For CC(=O)NC(C)(c1ccccc1)c1nc(-c2cccc(C#N)c2)cs1 (stereo unspecified) the results were NOD2 RIPK2 PPI -0.8.
Screening COc1ccc(O)c(/C=N/NC(=S)NCCc2ccccc2)c1 returned TLR9-MyD88 block 15.6, NOD2 RIPK2 PPI 25.9*, NOD2-RIPK2 conf 28.6* and BLA counter 23.4*.
Cc1ccc(O)c(C2=Nc3ccccc3N=C(c3ccco3)C2)c1 was read as TLR9-MyD88 block 12.1, TLR4-MyD88 BLA -4.1, Hsp70 activator -0.1, NOD2 RIPK2 PPI 23.2*, bCat nuc transl 1.3, MT stabilize HCS inactive, NOD2-RIPK2 conf 8.5 and BLA counter 46.3*.
`COCCCNC(=O)/C(C#N)=C1\N=C(NC(=O)c2cccs2)c2ccccc21` gave TLR9-MyD88 block -0.4, NOD2 RIPK2 PPI -1.6 and bCat nuc transl -3.6.
`CC(=O)ON=C1C=CC(=C(C#N)c2ccccc2)C=C1` gave NOD2 RIPK2 PPI 25.7*, NOD2-RIPK2 conf 34.6* and BLA counter 8.4.
Cc1c(C(=O)NNC(=O)c2ccccc2O)oc2ccccc12 was read as TLR9-MyD88 block -5.7 and NOD2 RIPK2 PPI -17.4.
For C/C(=N\NC(=O)C1CCCC1)c1ccc(Cl)cc1 the results were TLR9-MyD88 block -6.3 and NOD2 RIPK2 PPI -12.8.
For CC(=O)Nc1cc(-c2ccccc2)cn2c(-c3ccc(F)cc3)cnc12 the results were NOD2 RIPK2 PPI -2.0.
Screening COc1cccc(OC)c1C(=O)NC(=S)Nc1ccc2oc(-c3ccncc3)nc2c1 returned TLR9-MyD88 block -21.0, TLR4-MyD88 BLA -1.7, Hsp70 activator 0.3, NOD2 RIPK2 PPI 63.9*, bCat nuc transl -3.0, MT stabilize HCS 5.1, NOD2-RIPK2 conf -10.2 and BLA counter -1.9.
`CN(c1ccccc1)S(=O)(=O)c1ccc(C(=O)NCC(c2ccco2)N2CCCCC2)cc1` (stereo unspecified) gave TLR9-MyD88 block 8.1, NOD2 RIPK2 PPI 24.6*, NOD2-RIPK2 conf 1.7 and BLA counter -2.4.
N#Cc1sc2nc(C3CC3)cc(-c3ccc(Cl)cc3)c2c1N was read as TLR9-MyD88 block 14.3, TLR4-MyD88 BLA 12.6, Hsp70 activator -0.3, NOD2 RIPK2 PPI 27.9*, bCat nuc transl -1.6, MT stabilize HCS 1.9, NOD2-RIPK2 conf 19.1 and BLA counter 25.0*.
For C=CCn1c(SCCN)nnc1-c1cccc(S(=O)(=O)N2CCOCC2)c1 the results were TLR9-MyD88 block -7.9 and NOD2 RIPK2 PPI -2.8.
For Cc1nc([N+](=O)[O-])c(Br)n1Cc1ccc(Cl)c(Cl)c1 the results were TLR9-MyD88 block 7.9, TLR4-MyD88 BLA 12.6, Hsp70 activator -0.1, NOD2 RIPK2 PPI 23.3*, bCat nuc transl 0.5, MT stabilize HCS 3.0, NOD2-RIPK2 conf 42.6* and BLA counter -3.8.
For CC(C)N1C/C(=C/c2cccnc2)C(=O)/C(=C/c2cccnc2)C1 the results were TLR9-MyD88 block -1.9, TLR4-MyD88 BLA -12.0, Hsp70 activator 0.2, NOD2 RIPK2 PPI -0.5, bCat nuc transl 12.5 and MT stabilize HCS 67.7.
Screening CNC[C@@H]1OCc2ccccc2-c2ccccc2C(=O)N([C@H](C)CO)C[C@@H]1C returned TLR9-MyD88 block 2.9 and NOD2 RIPK2 PPI -2.5.
COc1ccc(CCNC(=O)Nc2ccc3nc([C@@H]4O[C@H](CO)[C@@H](O)[C@H](O)[C@H]4O)[nH]c3c2)cc1Br was read as NOD2 RIPK2 PPI -14.9.
COc1ccc(NC(=O)Cn2nnc(-c3ccccc3NS(=O)(=O)c3ccc(OC)cc3)n2)cc1 was read as TLR9-MyD88 block -4.8, TLR4-MyD88 BLA -13.6, Hsp70 activator -0.1, NOD2 RIPK2 PPI 3.0 and MT stabilize HCS 5.8.
Screening O=C(COC(=O)c1cc(=O)c2ccccc2o1)Nc1ccccc1F returned TLR9-MyD88 block -1.1 and NOD2 RIPK2 PPI 2.9.
COc1ccc(CC(=O)OCC(=O)NC2CCCCC2)cc1OC was read as TLR9-MyD88 block 5.9 and NOD2 RIPK2 PPI -10.9.
CCOC(=O)c1cc(-c2ccccc2)nc2c(O)cccc12 was read as TLR9-MyD88 block -6.2 and NOD2 RIPK2 PPI -0.9.
O=C(C=C=Nc1ccccc1)C(=O)N=C=Cc1ccccc1 was read as TLR9-MyD88 block 4.7, NOD2 RIPK2 PPI 27.8*, bCat nuc transl -1.1, NOD2-RIPK2 conf 17.9 and BLA counter 0.4.
Screening Cc1cccc(NC(=O)c2cccc(S(=O)(=O)N(C)C3CCCCC3)c2)n1 returned TLR9-MyD88 block -4.8, NOD2 RIPK2 PPI 21.0*, NOD2-RIPK2 conf 0.8 and BLA counter -1.9.
COc1ccc(/C=C2\CN(Cc3ccccc3)C/C(=C\c3ccc(OC)c(O)c3)C2=O)cc1O was read as TLR9-MyD88 block 10.1, NOD2 RIPK2 PPI 25.6*, NOD2-RIPK2 conf 26.7* and BLA counter 5.0.
O=C(CCNS(=O)(=O)c1c(Cl)cccc1Cl)OCC(=O)c1ccccc1 was read as TLR9-MyD88 block -0.2, TLR4-MyD88 BLA -4.0, Hsp70 activator -0.7, NOD2 RIPK2 PPI 66.9*, MT stabilize HCS 1.6, NOD2-RIPK2 conf 6.7 and BLA counter -2.7.
O=c1c(O)c(-c2cccs2)oc2ccc(Cl)cc12 was read as TLR9-MyD88 block 21.0*, TLR4-MyD88 BLA 14.0, Hsp70 activator 0.0, NOD2 RIPK2 PPI 44.5*, bCat nuc transl -0.9, MT stabilize HCS 1.6, NOD2-RIPK2 conf 45.4* and BLA counter 51.6*.
